Tests used:
[1] = Cytotoxicity against human Huh7ET cells by CytoTox-one cell proliferation assay; assay type: cell-based; conditions: Huh-7
In short: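 Parallel plate of replicon Huh 7 ET cells (5000/well, DMEM without G418), compounds from DMSO stocks diluted in DMEM, 72 h. Viability by tetrazolium-based CytoTox-1 proliferation assay. Mean of four replicates; IC50 = concentration decreasing cell viability by 50%.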

[2] = Selectivity index, ratio of IC50 for human Huh7ET cells to EC50 for Hepatitis C virus; assay type: toxicity, cell-based, Huh-7; conditions: read-out: Ratio IC50/EC50
In short: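 SI taken as IC50 (CytoTox-1 viability, Huh 7 ET replicon cells, 72 h) divided by EC50 (replicon luciferase, same cells and exposure); each from four-replicate averages.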

Hepatitis C virus = assay: Antiviral activity against Hepatitis C virus infected in human Huh7ET cells assessed as inhibition of dicistronic viral RNA replication after 72 hrs by luciferase reporter gene assay; assay type: functional, organism-based, Hepacivirus hominis; conditions: Huh-7, 72 h
In short: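 HCV replicon Huh 7 ET cells seeded 5000/well in DMEM without G418 overnight; compounds dissolved in DMSO, diluted in DMEM, dose-response. After 72 h, replicon-derived luciferase read by Steady-Glo. Mean of four replicates; EC50 = concentration inhibiting HCV RNA replication by 50%.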

SMILES	IC50 [1] [µM]	selectivity ratio [2]	EC50 (Hepatitis C virus) [µM]
Cc1ccsc1C(=O)NC(=S)Nc1cc2[nH]c(=O)cnc2cc1N(C)C1CCCCC1	12.6	3.84	3.27
COc1cc(C(=O)NC(=S)Nc2cc3[nH]c(=O)cnc3cc2N(C)C2CCCCC2)cc(OC)c1OC	15.9	3.1	5.16
CN(c1cc2ncc(=O)[nH]c2cc1Nc1nc(-c2ccc(F)cc2)cs1)C1CCCCC1	9.92	1.9	5.26
CN1CCN(c2cc3ncc(=O)[nH]c3cc2Nc2nc(-c3ccccc3)cs2)CC1	10.2	2.2	4.59
CN(c1cc2ncc(=O)[nH]c2cc1NC(=O)Nc1cccc2ccccc12)C1CCCCC1	5.33	0.5	9.84
CCCN(CCC)c1cc2ncc(=O)[nH]c2cc1Nc1nc(-c2ccccc2)cs1	31.6	8.3	3.81
CN(c1cc2nc(Cc3ccccc3)c(=O)[nH]c2cc1Nc1nc(-c2ccccc2)cs1)C1CCCCC1	42	< 2.1	> 20
CN(c1cc2ncc(=O)[nH]c2cc1NC(=S)Nc1cccc2ccccc12)C1CCCCC1	43.6	< 2.2	> 20
CN(c1cc2ncc(=O)[nH]c2cc1N1C(=O)CN(c2cccc3ccccc23)C1=S)C1CCCCC1	11.2	0.85	13.1
CN(c1cc2ncc(=O)[nH]c2cc1NC(=O)Nc1ccccc1)C1CCCCC1	5.52	0.5	11.4
CN(c1cc2ncc(=O)[nH]c2cc1NC(=N)NCc1ccc(Cl)cc1)C1CCCCC1	4.4	1.12	3.94
CN(c1cc2ncc(=O)[nH]c2cc1NC(=S)NC(=O)c1cccc(C(F)(F)F)c1)C1CCCCC1	31.5	7.5	4.08
CN(c1cc2ncc(=O)[nH]c2cc1N1CC(=O)N(c2ccccc2)C1=S)C1CCCCC1	2.99	1.4	2.21
CN(c1ccccc1)c1cc2ncc(=O)[nH]c2cc1Nc1nc(-c2ccccc2)cs1	15.9	3.4	4.61
COc1ccc(CNC(=N)Nc2cc3[nH]c(=O)cnc3cc2N(C)C2CCCCC2)cc1	19.5	< 0.98	> 20
CN(c1cc2ncc(=O)[nH]c2cc1NC(=N)NCc1ccc(F)cc1)C1CCCCC1	10.2	0.8	12.8
CN(c1cc2ncc(=O)[nH]c2cc1Nc1nc2c(s1)Cc1ccccc1-2)C1CCCCC1	10.9	2.39	4.57
CN(c1cc2ncc(=O)[nH]c2cc1NC(=S)NC(=O)c1ccc(Cl)nc1)C1CCCCC1	34.5	2.1	16.4
CN(c1cc2ncc(=O)[nH]c2cc1NC(=S)NC(=O)c1ccccc1)C1CCCCC1	11.1	4.57	2.42
CN(c1cc2ncc(=O)[nH]c2cc1Nc1nc(-c2cccnc2)cs1)C1CCCCC1	11.5	2.09	5.49
CN(c1cc2ncc(=O)[nH]c2cc1Nc1nc(-c2cccc3ccccc23)cs1)C1CCCCC1	57.4	8.4	6.8
CN(c1cc2ncc(=O)[nH]c2cc1NC(=S)Nc1cccc(C(F)(F)F)c1)C1CCCCC1	78.4	< 3.9	> 20
Cc1nc2cc(N(C)C3CCCCC3)c(Nc3nc(-c4ccccc4)cs3)cc2[nH]c1=O	12.3	3.15	3.91

SMILES	IC50 [1] [µM]	selectivity ratio [2]	EC50 (Hepatitis C virus) [µM]
CN(c1cc2ncc(=O)[nH]c2cc1Nc1nc(C(F)(F)F)cs1)C1CCCCC1	37.4	4.6	8.12
CN(c1cc2ncc(=O)[nH]c2cc1NC(=N)NCc1ccccn1)C1CCCCC1	48.6	< 2.4	> 20
CN(c1cc2ncc(=O)[nH]c2cc1Nc1nc(-c2ccc3c(c2)OCO3)cs1)C1CCCCC1	61.2	< 3.1	> 20
CN(C)c1cc2ncc(=O)[nH]c2cc1Nc1nc(-c2ccccc2)cs1	57.5	< 2.9	> 20
CN(c1cc2c(cc1Nc1nc(-c3ccccc3)cs1)NC(=O)CO2)C1CCCCC1	17.5	1.1	15.4
CN(c1cc2ncc(=O)[nH]c2cc1NC(=S)Nc1ccccc1)C1CCCCC1	49.6	< 2.8	> 20
CN(c1cc2c(cc1Nc1nc(-c3ccccc3)cs1)[nH]c(=O)c1cccn12)C1CCCCC1	18	9.9	1.82
CN(c1cc2ncc(=O)[nH]c2cc1Nc1nc(-c2ccc(C#N)cc2)cs1)C1CCCCC1	18.1	2.98	6.07
CSCCc1nc2cc(N(C)C3CCCCC3)c(Nc3nc(-c4ccccc4)cs3)cc2[nH]c1=O	86	< 4.3	> 20
CN(c1cc2c(cc1Nc1nc(-c3ccccc3)cs1)NC(=O)CS2)C1CCCCC1	13.8	< 0.69	> 20
CN(c1cc2ncc(=O)[nH]c2cc1NC(=S)NC(=O)c1ccco1)C1CCCCC1	17.3	9.6	1.8
CN(c1cc2ncc(=O)[nH]c2cc1NC(=S)NC(=O)/C=C/c1ccccc1)C1CCCCC1	11	1.6	6.77
CN(c1cc2ncc(=O)[nH]c2cc1NC(=N)NCc1cccc(C(F)(F)F)c1)C1CCCCC1	54	< 2.7	> 20
CN(c1cc2ncc(=O)[nH]c2cc1NC(=S)NC(=O)c1ccc(OC(F)(F)F)cc1)C1CCCCC1	6.47	2.78	2.33
CN(c1cc2ncc(=O)[nH]c2cc1NC(=S)NC(=O)c1ccc(F)cc1)C1CCCCC1	11.4	3.8	2.97
CN(c1cc2ncc(=O)[nH]c2cc1Nc1nc(-c2cccs2)cs1)C1CCCCC1	71.3	< 3.6	> 20
CN(c1cc2ncc(=O)[nH]c2cc1Nc1nc(-c2ccc(Cl)cc2)cs1)C1CCCCC1	16.7	3.1	5.39
CN(c1cc2ncc(=O)[nH]c2cc1Nc1nc(-c2ccc(-c3ccccc3)cc2)cs1)C1CCCCC1	82	< 4.1	> 20
CC(C)c1nc2cc(N(C)C3CCCCC3)c(Nc3nc(-c4ccccc4)cs3)cc2[nH]c1=O	67.4	7.8	8.62
CN(c1cc2ncc(=O)[nH]c2cc1NC(=S)NC(=O)c1cccc2ccccc12)C1CCCCC1	9.98	1.82	5.48
CN(c1cc2c(cc1Nc1nc(-c3ccccc3)cs1)NC(=O)C1CCCCN21)C1CCCCC1 (stereo not given)	11	9.27	1.19
CN(c1cc2ncc(=O)[nH]c2cc1NC(=N)NCc1ccccc1)C1CCCCC1	9.94	0.87	11.4

Source: ChEMBL document CHEMBL1811767, “Quinoxalin-2(1H)-one derivatives as inhibitors against hepatitis C virus” (J Med Chem, 2011)
